Results reported in ChEMBL document CHEMBL5038657, “Discovery of Novel Inhibitors of Uridine Diphosphate-N-Acetylenolpyruvylglucosamine Reductase (MurB) from Pseudomonas aeruginosa, an Opportunistic Infectious Agent Causing Death in Cystic Fibrosis Patients” (J Med Chem, 2022).

How the values were obtained:
Pseudomonas aeruginosa [1] = assay: Binding affinity to Pseudomonas aeruginosa MurB assessed as change in melting temperature at 1 mM by differential scanning fluorimetry
How it was run: (§1)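 Recombinant Pa MurB (E. coli BL21(DE3)-expressed, SUMO tag cleaved; MurB–FAD complex) at 10 μM in 25 mM Tris–HCl pH 8.0, 150 mM NaCl, 5X SyproOrange with ligand in DMSO-d6. Ramped 25–95 °C in 0.5 °C steps of 30 s. ΔTm taken against DMSO-d6 reference, with NADP+ as positive control. Ligand at 5.0 mM run once (n = 1); at 1.0 mM run in triplicate (n = 3).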

Pseudomonas aeruginosa [2] = assay: Binding affinity to Pseudomonas aeruginosa MurB assessed as change in melting temperature at 5 mM by differential scanning fluorimetry; how it was run: as §1
[3] = Binding affinity to Pseudomonas aeruginosa MurB assessed as dissociation constant at 3 mM by isothermal titration calorimetry

| SMILES | ΔTm (Pseudomonas aeruginosa [1]) [°C] | ΔTm (Pseudomonas aeruginosa [2]) [°C] | Kd [3] [µM] |
| --- | --- | --- | --- |
| Cc1cccc(C)c1-n1ncc(C(=O)O)c1C(F)(F)F | 2.5 |  |  |
| O=C(O)c1cnn(Cc2ccccc2)c1C(F)(F)F | 1 |  |  |
| Cc1c(C(=O)O)cnn1-c1ccccc1 | 0.5 | 1.5 |  |
| Cc1ccccc1-n1c(C)cc(C(=O)O)c1C(F)(F)F | 2.5 |  |  |
| Cc1cc(Cl)c(Cl)cc1-n1ncc(C(=O)NS(=O)(=O)c2ccccc2)c1C(F)(F)F | 2.7 |  | 12 |
| Cc1cc(C(=O)O)c(C(F)(F)F)n1-c1ccccc1 | 2 |  | 112 |
| O=C(O)c1cnn(-c2ccccc2)c1C(F)(F)F | 1 |  |  |
| O=C(O)Cc1ccccc1 | 0 | 1 |  |
| Cc1cc(C(=O)O)n[nH]1 | 0 | 1 |  |
| CN1C(=O)C(=O)c2ccccc21 | 1 | 4 |  |
| Cc1cc(C(=O)O)c(C)n1-c1ccc(Cl)cc1 | 1.5 |  |  |
| O=C(O)c1cnn(-c2ccccc2C(F)(F)F)c1C(F)(F)F | 1 |  |  |
| NCc1ccc2[nH]ccc2c1 | 0.2 | 1 |  |
| Cc1cc(C(=O)O)c(C)n1-c1ccc(Cl)c(Cl)c1 | 2.3 |  |  |
| Cc1ccc(C)c(-n2ncc(C(=O)O)c2C(F)(F)F)c1 | 2 |  | 138 |
| O=C(O)c1cnn(-c2ccc(Cl)c(Cl)c2)c1C(F)(F)F | 2.3 |  | 26.1 |
| Cc1c(-n2ncc(C(=O)O)c2C(F)(F)F)ccc(Cl)c1Cl | 3.7 |  | 11.3 |
| O=C(O)CCc1cccc(Cl)c1 | 0.5 | 1 |  |
| O=C(O)c1cnn(-c2ccccc2Br)c1C(F)(F)F | 2 |  |  |
| O=C(O)c1ccc(Cl)c(Cl)c1 | 0.5 | 1 |  |
| O=C(O)COc1ccc(Cl)c(Cl)c1 | 1 | 1.5 |  |

| SMILES | ΔTm (Pseudomonas aeruginosa [1]) [°C] | ΔTm (Pseudomonas aeruginosa [2]) [°C] | Kd [3] [µM] |
| --- | --- | --- | --- |
| Cc1ccccc1-n1ncc(C(=O)O)c1C(F)(F)F | 2 |  |  |
| Cc1cc(Cl)c(Cl)cc1-n1ncc(C(=O)O)c1C(F)(F)F | 5 |  |  |
| Cc1cc(CC(=O)O)on1 | 0 | 1 |  |
| O=C(O)c1cnn(Cc2cccs2)c1C(F)(F)F | 1 |  |  |
| Cc1c(C(=O)NCc2ccccc2)cnn1-c1ccccc1 | 0 |  |  |
| Cc1cc(Cl)c(Cl)cc1-n1c(C)cc(C(=O)O)c1C | 3.5 |  | 24.1 |
| Cc1c(C(=O)O)cc(CCO)n1-c1ccccc1 | 2 |  |  |
| Cc1ccc(-n2ncc(C(=O)O)c2C(F)(F)F)c(C)c1 | 2.3 |  |  |
| O=C(O)Cc1ccc(Cl)c(Cl)c1 | 1 | 1.5 |  |
| O=C(O)c1cnn(-c2ccc(C(F)(F)F)cc2)c1C(F)(F)F | 1 |  |  |
| O=C(O)c1cnn(-c2c(Cl)cccc2Cl)c1C(F)(F)F | 2.5 |  |  |
| O=C(NS(=O)(=O)c1ccccc1)c1cnn(-c2ccccc2)c1C(F)(F)F | 1 |  |  |
| NCc1ccc2sccc2c1 | 0 | 1 |  |
| CCOC(=O)c1cnn(-c2ccccc2Cl)c1C(F)(F)F | 0 |  |  |
| NC(=O)C1=CN([C@@H]2O[C@H](COP(=O)(O)OP(=O)(O)OC[C@H]3O[C@@H](n4cnc5c(N)ncnc54)[C@H](OP(=O)(O)O)[C@@H]3O)[C@@H](O)[C@H]2O)C=CC1 | 3 |  |  |
| Cc1cc(C(=O)O)c(C)n1-c1ccccc1 | 2 |  | 110 |
| N#CCc1nc2ccccc2s1 | 0 | 1 |  |
| Cc1c(C(=O)O)nnn1-c1ccccc1 | 0.5 |  |  |
| NC(=O)c1cccc(-n2ncc(C(=O)O)c2C(F)(F)F)c1 | 0.5 |  |  |
| Cc1cccc(C)c1-n1ncc(C(=O)NS(=O)(=O)c2ccccc2)c1C(F)(F)F | 3 |  |  |
| O=C(O)c1cnn(-c2cccnc2)c1C(F)(F)F | 0.3 |  |  |

Further lines, results first:

| ΔTm (Pseudomonas aeruginosa [1]) [°C] | ΔTm (Pseudomonas aeruginosa [2]) [°C] | Kd [3] [µM] | SMILES |
| --- | --- | --- | --- |
| 0.2 |  |  | O=C(O)c1cnn(-c2ccccc2)c1CO |
| 0 |  |  | Nc1c(C(=O)O)cnn1-c1ccccc1 |
| 1.5 |  | 148 | O=C(O)c1cnn(-c2ccccc2Cl)c1C(F)(F)F |
| 2 |  |  | Cc1ccccc1-n1c(C)cc(C(=O)O)c1C |
| 0.5 |  |  | CS(=O)(=O)NC(=O)c1cnn(-c2ccccc2)c1C(F)(F)F |
| 0.7 |  |  | Cc1nc(C(=O)O)c(C)n1-c1ccccc1 |
| 0.7 |  |  | O=C(O)c1cnn(-c2ccccc2)c1O |
| 4 |  |  | Cc1c(-n2c(C)cc(C(=O)O)c2C)ccc(Cl)c1Cl |
| 3 |  |  | Cc1cccc(C)c1-n1c(C)cc(C(=O)O)c1C |
| 0.3 |  |  | O=C(O)c1cnn(-c2cccs2)c1C(F)(F)F |
| 2.7 |  | 11.4 | Cc1c(-n2c(C)cc(C(=O)O)c2C(F)(F)F)ccc(Cl)c1Cl |
| 1.3 |  |  | Cc1cccc(C)c1-n1ncc(C(=O)NS(=O)(=O)c2cccc(Br)c2)c1C(F)(F)F |
| 0 |  |  | NC(=O)c1cnn(-c2ccccc2)c1C(F)(F)F |
| 3.5 |  |  | NC(=O)c1ccc[n+]([C@@H]2O[C@H](COP(=O)(O)OP(=O)(O)OC[C@H]3O[C@@H](n4cnc5c(N)ncnc54)[C@H](OP(=O)(O)O)[C@@H]3O)[C@@H](O)[C@H]2O)c1 |
| 4.7 |  |  | Cc1cc(Cl)c(Cl)cc1-n1c(C)cc(C(=O)O)c1C(F)(F)F |
| 1.5 | 2 |  | Cc1cc(C(=O)O)c(C)n1Cc1cccs1 |
| 0 |  |  | Cc1c(C(=O)NS(=O)(=O)Cc2ccccc2)cnn1-c1ccccc1 |
| 1 | 3.5 |  | O=C1Nc2ccccc2C1=O |
| 2 |  |  | Cc1cccc(-n2ncc(C(=O)O)c2C(F)(F)F)c1C |
| 1 |  |  | O=C(O)c1cnn(-c2ccccc2F)c1C(F)(F)F |
| 0 |  |  | O=C(O)c1cnn(-c2ccncc2)c1C(F)(F)F |
| 1.5 |  |  | Cc1cc(C(=O)O)c(C)n1-c1cccc(Cl)c1 |
| 1.7 |  |  | Cc1cc([N+](=O)[O-])ccc1-n1ncc(C(=O)O)c1C(F)(F)F |
